Measured values reported in publication PMC10173409 (Science translational medicine, 2023).
Like-named read-outs stand apart in the source and are kept apart here.

Columns and labels:
mouse corneal epithelium [1] = assay: Corneal epithelial barrier function, fluorescein staining in vivo
Pseudomonas aeruginosa = conditions: ref [20]; cited from earlier work
[2] = tested on: cell surface/endosomal TLR3; assay: media poly; assay type: cell-based, mouse; conditions: neutrophils, high-molecular-weight poly(I:C) 1 μg/ml added to media; Fig. 1D
In short: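 Thioglycolate-elicited mouse peritoneal neutrophils (collected day 1, DMEM/2% FBS) were stimulated with high-molecular-weight poly(I:C) (1 μg/ml) added to medium, alone or with test peptide, at 37°C/5% CO₂. Phospho-NFκB p65⁺ and phospho-IRF3⁺ cells were quantified by intracellular flow cytometry. Mean ± SD, N = 3 replicates.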

[3] = tested on: thioglycolate-elicited mouse peritoneal neutrophils; assay: LPS/LTA-induced cytokine secretion from neutrophils, ELISA; assay type: cell-based; conditions: for dose dependence of cytokine inhibition, neutrophils: 50, 100 or 200 μg/ml, 8 h, Fig. S2; for cytokine suppression at 24 h, neutrophils: 24 h post-ligand stimulation, Fig. S3
In short: (§1)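 C57BL/6J mice injected i.p. with 1 ml 3% thioglycolate. Peritoneal neutrophils collected day 1 (DMEM), macrophages day 3 (RPMI, 6 h adherence), both 2% FBS, 1x10⁵ cells/well after RBC lysis. Stimulated with P. aeruginosa LPS or S. aureus LTA (500 ng/ml); test peptide (50, 100 or 200 μg/ml) added 30 min before or after. Incubated 8 or 24 h, 37°C/5% CO₂. Supernatant IL-6, TNFα, G-CSF, CXCL1, CXCL2, CXCL10 measured by ELISA.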

[4] = tested on: TLR2, mouse peritoneal macrophages; assay: TLR2 endocytosis in macrophages, flow cytometry; assay type: cell-based; conditions: peptide alone 200 μg/ml (LTA 500 ng/ml), 1 h; Fig. 4D
In short: (§2)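 Thioglycolate-elicited C57BL/6J peritoneal neutrophils (day 1) or adherent macrophages (day 3) incubated 1 h with test peptide alone. TLR2 localisation assessed by flow cytometry as cell-surface versus intracellular staining.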

[5] = tested on: human telomerase-immortalized corneal epithelial (hTCEpi) cells; assay: MTT cell viability; assay type: cell-based; conditions: discussion summary
In short: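 hTCEpi (telomerase-immortalized human corneal epithelial) cells incubated 24 h with test peptide at 200 μg/ml (0.02% w/v), with a scrambled peptide as control. Viability was read by MTT assay.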

mouse corneal epithelium [6] = assay: Corneal wound healing; assay type: in vivo; conditions: 0.1% topical, 2.5 μg peptide three times within 24 h, 6 h and 24 h after wounding, vs saline and SC10, Fig. S1E
In short: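 C57BL/6J mice, both sexes, 10–12 wk, anesthetised i.p. with ketamine/dexmedetomidine, reversed with atipamezole. Central 2 mm corneal epithelium removed with blade. Wounds got topical saline or test peptide (2.5 μg) three times within 24 h. Defects stained with 0.38% fluorescein immediately, 6 h and 24 h post-injury; stained area measured. One cornea per mouse.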

[7] = tested on: TLR2, mouse peritoneal neutrophils; assay: TLR2 endocytosis in neutrophils, flow cytometry; assay type: cell-based; conditions: peptide alone 200 μg/ml (LTA 500 ng/ml), 1 h; Fig. 4C
In short: as §2

[8] = ref [20]; cited from earlier work
red blood cells = assay: Hemolysis; assay type: cell-based; conditions: for toxic effect on blood cells: discussion summary; for hemolysis (amount of hemoglobin released): vs untreated samples, Fig. S1C
immune cells [9] = assay: Toxic effect on immune cells; conditions: discussion summary
S. aureus, mouse corneas [10] = assay: Treatment of established S. aureus keratitis; assay type: in vivo; conditions: for infectious load, S. aureus treatment: 5 μg in liposomes, 3 times daily, Fig. 7G
In short: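 C57BL/6J mice, both sexes, 10–12 wk. Corneas scarified with three 26g needle abrasions, inoculated with S. aureus 10⁶ CFU. From 24 h post-infection, 5 μg test peptide in 5 μl liposome mix (phosphatidylcholine/stearylamine/cholesterol) or liposome vehicle given topically three times daily for 1 or 3 days. Blinded daily scoring of four features (0–4 each, total 0–16). Endpoint CFU from corneal homogenates plated on tryptic soy agar.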

[11] = tested on: amikacin-resistant P. aeruginosa, mouse corneas; assay: Treatment of established P. aeruginosa keratitis; assay type: in vivo; conditions: for total leukocytes, neutrophils and macrophages, P. aeruginosa treatment: 3 times daily, as early as one day post-treatment, Fig. 6C-F; for disease severity over the 3-day treatment course, P. aeruginosa: 5 μg in liposomes topical 3 times daily
In short: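 Scarified C57BL/6J corneas (one per mouse) inoculated with amikacin-resistant P. aeruginosa (10⁵ CFU). From 24 h post-infection: test peptide in phosphatidylcholine/stearylamine/cholesterol liposomes (5 μg in 5 μl), or liposome vehicle, applied topically three times daily for 1 or 3 days. Blinded 0-16 clinical score from four opacity/epithelial features. Corneal CD45⁺ leukocytes, Ly6B.2⁺F4/80⁻ neutrophils and F4/80⁺ macrophages counted by flow cytometry.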

S. aureus, mouse corneas [12] = assay: Prophylaxis of S. aureus keratitis; assay type: in vivo; conditions: 0.1% (5 μg) topical once 30 min before 10^6 CFU, 24 h; for bacterial burden, S. aureus prophylaxis: Fig. 5H; for immune cell infiltration, S. aureus prophylaxis: Fig. 5I, J
In short: (§3)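 C57BL/6J mice (both sexes, 10-12 wk), anesthetized with ketamine/dexmedetomidine i.p. One cornea per mouse, scarified with three 26g-needle abrasions. 5 μl test peptide (0.1% in saline, 5 μg) applied once, 30 min before amikacin-resistant P. aeruginosa 10⁵ CFU or S. aureus 10⁶ CFU. At 24 h: homogenate CFU on tryptic soy agar; collagenase-digested corneas analysed by flow cytometry for CD45⁺, Ly6B.2⁺F4/80⁻ and F4/80⁺ cells. n = 8-10, two experiments.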

human MD2/TLR4 complex = assay: MD2 blocking assay; assay type: binding; conditions: for inhibition of LPS binding to MD2/TLR4 beads (in words): 30-min preincubation, peptide 60 μM, FITC-LPS 1 μg/ml, Fig. 3A; for inhibition of LPS binding to MD2/TLR4 beads with soluble MD2: soluble MD2 1 μg/ml present during preincubation with peptide 60 μM, Fig. 3B
In short: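 Human MD2/TLR4-conjugated latex beads incubated with test peptide (60 μM), without or with soluble MD2 (1 μg/ml). Beads washed, then incubated with FITC-LPS (1 μg/ml). Percentage of LPS⁺ beads quantified by flow cytometry. Mean ± SEM, n = 3-5 independent experiments.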

hTCEpi cells = assay: TUNEL assay of DNA fragmentation; assay type: cell-based, human; conditions: 24-h incubation, Fig. S1B
[13] = tested on: thioglycolate-elicited mouse peritoneal macrophages; assay: LPS/LTA-induced cytokine secretion from macrophages, ELISA; assay type: cell-based; conditions: for dose dependence of cytokine inhibition, macrophages: 50, 100 or 200 μg/ml, 8 h, Fig. S2; for cytokine suppression at 24 h, macrophages: 24 h post-ligand stimulation, Fig. S3
In short: as §1

[14] = tested on: amikacin-resistant P. aeruginosa keratitis isolate, mouse corneas; assay: Prophylaxis of P. aeruginosa keratitis; assay type: in vivo; conditions: 0.1% (5 μg) topical once 30 min before infection; 24 h; P < 0.01; Fig. 5D, E
In short: as §3

MD2/TLR4 complex = assay: LPS displacement assay; assay type: binding, human; conditions: 60 μM, 30 min; Fig. 3E
In short: (§4)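 Beads conjugated with human MD2/TLR4 complex or TLR2 were preincubated with FITC-LPS or FITC-LTA (1 μg/ml) respectively, PBS-washed, then mixed with test peptide (60 μM). Percentage of ligand-positive beads was measured by flow cytometry. Mean ± SEM, n = 3-5 independent experiments.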

TLR2 = assay: LTA displacement assay; assay type: binding, human; conditions: 60 μM, 30 min; Fig. 3F
In short: as §4

[15] = ref [49], [50]; cited from earlier work
bacteria = conditions: high-salt media; ref [49], [50]; cited from earlier work
immune cells [16] = tested on: immune cells
Staphylococcus aureus = conditions: ref [20]; cited from earlier work
[17] = ref [20]; cited from earlier work; remark: listed apart in the source

Substance	dose dependence of cytokine inhibition, neutrophils [3]	cytokine suppression at 24 h, neutrophils [3]	TLR2 internalization, macrophages [4]	toxic effect on corneal epithelial cells [5]	corneal barrier function, fluorescein staining (mouse corneal epithelium [1]; mouse, in vivo)	barrier restoration after wounding (re-epithelialization) (mouse corneal epithelium [6])	TLR2 internalization, neutrophils [7]	toxic effect on blood cells (red blood cells)	hemolysis (amount of hemoglobin released) (red blood cells)	infectious load, S. aureus treatment (S. aureus, mouse corneas [10])	total leukocytes, neutrophils and macrophages, P. aeruginosa treatment ([11]; 5 μg in liposomes)	bacterial burden, S. aureus prophylaxis (S. aureus, mouse corneas [12])	immune cell infiltration, S. aureus prophylaxis (S. aureus, mouse corneas [12])	inhibition of LPS binding to MD2/TLR4 beads (in words) (human MD2/TLR4 complex)	inhibition of LPS binding to MD2/TLR4 beads with soluble MD2 (human MD2/TLR4 complex)	apoptosis (hTCEpi cells)	dose dependence of cytokine inhibition, macrophages [13]	cytokine suppression at 24 h, macrophages [13]	infiltrated leukocytes, neutrophils and macrophages, P. aeruginosa prophylaxis [14]	disease severity over the 3-day treatment course, P. aeruginosa ([11]; Fig. 6A, B)	also measured
Benzalkonium chloride [BAK, reference compound]	–	–	–	–	–	–	–	–	–	–	–	–	–	–	–	–	–	–	–	–	corneal barrier function, fluorescein staining (mouse corneal epithelium [1]; mice, one topical application at 0.1% in saline, Fig. S1D): high degree of fluorescein penetration
GGLSSVGGGS [KAMP10]	dose-dependent	effective suppression	triggered internalization of TLR2	no detectable toxic effect	remained stain-free	substantially accelerated	triggered internalization of TLR2	no detectable toxic effect	no difference from the baseline of untreated samples	substantially reducing the infectious load	substantially reduced	alleviated	alleviated	effectively inhibited subsequent LPS binding	inhibitory effect was abolished	did not induce apoptosis	dose-dependent	effective suppression	significantly reduced	–	bactericidal mechanism, P. aeruginosa (Pseudomonas aeruginosa): perforated Pseudomonas aeruginosa membrane; p65 and IRF3 phosphorylation, media poly(I:C) [2]: inhibited p65 and IRF3 phosphorylation; binding affinity for LPS [8]: modest binding affinity; toxic effect on immune cells (immune cells [9]): no detectable toxic effect; relative effect on disease severity, P. aeruginosa treatment ([11]; KAMP10 vs KAMP18C, 5 μg in liposomes, 1 DAT, Fig. 6A, B): effect more prominent
GLSGVGSGSG [SC10, reference compound]	–	–	–	–	stain-free similarly to the SC10- or saline-treated controls	in contrast to saline and SC10	–	–	–	–	–	–	–	but not SC10, effectively inhibited	–	–	–	–	–	severity progression or lack of improvement	displacement of LPS from MD2/TLR4 beads (in words) (MD2/TLR4 complex): as opposed to SC10; displacement of LTA from TLR2 beads (in words) (TLR2): as opposed to SC10
LL-37	–	–	–	–	–	–	–	–	–	–	–	–	–	–	–	–	–	–	–	severity progression or lack of improvement	LPS- and LTA-neutralizing activity [15]: known LPS- and LTA-neutralizing activities; bactericidal activity of LL-37 (bacteria): characterized bactericidal activities in high-salt media
RAIGGGLSSVGGGSSTIK [KAMP18C]	dose-dependent	effective suppression	triggered internalization of TLR2	no detectable toxic effect	remained stain-free	substantially accelerated	triggered internalization of TLR2	no detectable toxic effect	no difference from the baseline of untreated samples	substantially reducing the infectious load	substantially reduced	alleviated	alleviated	effectively inhibited subsequent LPS binding	inhibitory effect was abolished	did not induce apoptosis	dose-dependent	effective suppression	significantly reduced	–	toxic effect on immune cells (immune cells [16]): no detectable toxic effect; bactericidal mechanism, S. aureus (Staphylococcus aureus): caused major damage to the cell envelope of Staphylococcus aureus; binding affinity for LTA [17]: modest binding affinity; relative effect on disease severity, S. aureus treatment (S. aureus, mouse corneas [10]; KAMP18C vs KAMP10, 5 μg in liposomes, Fig. 7A, B): more effective against S. aureus infection
